# Measurements reported in ChEMBL document CHEMBL1127618, “A novel nonpeptide HIV-1 protease inhibitor: elucidation of the binding mode and its application in the design of related analogs” (J Med Chem, 1994).
# Molecular target: Human immunodeficiency virus type 1 protease (Human immunodeficiency virus 1, UniProt Q72874)
# Experiment: Inhibition of HIV-1 protease
# Summary of the method: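 HIV-1 protease at 6.0 nM final added to inhibitor plus 40 μM undecapeptide substrate H-His-Lys-Ala-Arg-Val-Leu-(p-NO2)Phe-Glu-Ala-Nle-Ser-NH2, 1.0% DMSO, in 80 mM NaOAc, 160 mM NaCl, 1.0 mM EDTA, 1.0 mM DTT, 0.1% PEG 8000, pH 4.7, 37 °C. Inhibitor at […]. After 5 min, quenched with 2% TFA. Substrate and product resolved by reversed-phase HPLC (A220). % control from % conversion gives IC50.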
row,SMILES,IC50
1,COc1ccc2c(O)c(CCCCc3ccccc3OC)c(=O)oc2c1,3.3 µM
2,O=c1oc2ccccc2c(O)c1CCCOc1cccc(Cl)c1,1.4 µM
3,O=c1oc2ccccc2c(O)c1CCCOc1cccc([N+](=O)[O-])c1,4 µM
4,COc1ccccc1CCCCc1c(O)c2ccc(O)cc2oc1=O,0.52 µM
5,O=c1oc2ccccc2c(O)c1CCCOCc1ccccc1,38 µM
6,O=C(CCc1c(O)c2ccccc2oc1=O)c1ccccc1,90 µM
7,O=c1oc2ccccc2c(O)c1CCCOc1ccccc1,2.3 µM
8,O=c1oc2ccccc2c(O)c1CCCN(c1ccccc1)c1ccc(F)cc1,5.5 µM
9,NC(=O)c1cccc(OCCCc2c(O)oc3ccccc3c2=O)c1,3.9 µM
10,O=c1oc2ccccc2c(O)c1CCCOC1CCCCC1,32 µM
11,CCOC(=O)c1cccc(OCCCc2c(O)oc3ccccc3c2=O)c1,1.4 µM
12,O=c1oc2ccccc2c(O)c1CCCN(Cc1ccccc1)c1ccccc1,13 µM
13,O=c1oc2ccccc2c(O)c1CCCCc1ccccc1,110 µM
14,O=c1c(CCCO)c(O)oc2ccccc12,86 µM
15,O=c1oc2ccccc2c(O)c1CCCCOc1ccccc1,> 100 µM
16,COc1ccccc1OCCCc1c(O)oc2ccccc2c1=O,44 µM
17,COc1ccccc1CCCCc1c(O)oc2cc(OCc3ccccc3)ccc2c1=O,> 100 µM
18,O=c1oc2ccccc2c(O)c1CCOc1ccccc1,53 µM
19,COc1ccc(CCCCc2c(O)oc3ccccc3c2=O)cc1,> 100 µM
20,O=c1c(CCCOc2cccc(CO)c2)c(O)oc2ccccc12,2.3 µM
21,Nc1cccc(OCCCc2c(O)oc3ccccc3c2=O)c1,6.4 µM
22,O=c1oc2ccccc2c(O)c1CCOCc1ccccc1,4 µM
23,O=c1oc2ccccc2c(O)c1SCCOc1ccccc1,24 µM
24,O=c1[nH]c2ccccc2c(O)c1CCCOc1ccccc1,> 200 µM
25,O=c1oc2ccccc2c(O)c1CCCSc1ccccc1,26 µM
26,O=c1c(CC/C(=N/O)c2ccccc2)c(O)oc2ccccc12,71 µM
27,O=C(O)c1cccc(OCCCc2c(O)oc3ccccc3c2=O)c1,7 µM
28,N#Cc1cccc(OCCCc2c(O)c3ccccc3oc2=O)c1,0.67 µM
29,COc1ccccc1CCCCc1c(O)oc2ccccc2c1=O,1.7 µM
